According to ChEMBL document CHEMBL4350958, “Rational Design of Short Peptide Variants by Using Kunitzin-RE, an Amphibian-Derived Bioactivity Peptide, for Acquired Potent Broad-Spectrum Antimicrobial and Improved Therapeutic Potential of Commensalism Coinfection of Pathogens” (J Med Chem, 2019):
≈ marks a conversion by molar mass, not a printed value. Where a SMILES comes first, the peptide text is derived from it.

Key:
Staphylococcus aureus [1] = assay: Antibacterial activity against methicillin-resistant Staphylococcus aureus ATCC 43300 measured after 24 hrs; type: functional
How it was run: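 Broth microdilution modified from NCCLS. Mid-log bacteria at (0.5–1) × 10^5 CFU mL−1 in MHB, mixed with peptides serially diluted in 0.2% BSA. Incubated 24 h at 37 °C, read at A492. MIC taken as lowest concentration giving 95% growth inhibition. At least three independent experiments, each with three technical replicates.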

[2] = Antibacterial activity against Salmonella pullorum ATCC 7913 measured after 24 hrs; type: functional, Salmonella enterica subsp. enterica serovar Pullorum; conditions: Salmonella enterica, ATCC 7913, 24 h
How it was run: (§1)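 Broth microdilution adapted from NCCLS. Mid-log bacteria were diluted in MHB to a final (0.5–1) × 10^5 CFU mL−1. Peptides were serially diluted in 0.2% BSA and mixed with an equal volume of cells. After 24 h at 37 °C, MIC was read at A492 as the lowest concentration inhibiting 95% of growth. At least three independent experiments, each with three technical replicates.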

Escherichia coli [3] = assay: Antibacterial activity against Escherichia coli 078 measured after 24 hrs; type: functional; how it was run: as §1
Candida parapsilosis = assay: Antifungal activity against Candida parapsilosis cgmcc2.3989 measured after 48 hrs by broth microdilution method; type: functional
How it was run: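 Modified CLSI M27-A2 microdilution. Yeast colonies were diluted in MOPS-buffered RPMI 1640 to a final (0.5–1) × 10^3 CFU mL−1 and mixed with an equal volume of peptide serially diluted in 0.2% BSA. After 48 h at 28 °C, MIC was read at A492 as the lowest concentration inhibiting 95% of growth. At least three independent experiments, each with three technical replicates.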

Erythrocyte = assay: Hemolytic activity in human RBC measured after 1 hr; type: ADME, cell-based
How it was run: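 Fresh healthy-donor human erythrocytes at ~1% (v/v) in PBS pH 7.4, mixed 1:1 with peptide (1–128 µM), 1 h at 37 °C. After centrifugation at 1000×g, supernatant hemoglobin read at 576 nm. Untreated cells set 0% and 0.1% Triton X-100 set 100%. MHC defined as the concentration giving >10% hemolysis. Three or more independent experiments, triplicates.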

Escherichia coli [4] = assay: Antibacterial activity against Escherichia coli ATCC 25922 measured after 18 to 24 hrs in presence of KCl; type: functional
Escherichia coli [5] = assay: Antibacterial activity against Escherichia coli ATCC 25922 measured after 18 to 24 hrs in presence of CaCl2; type: functional
Escherichia coli [6] = assay: Antibacterial activity against Escherichia coli ATCC 25922 measured after 18 to 24 hrs in presence of FeCl3; type: functional
Staphylococcus aureus [7] = assay: Antibacterial activity against Staphylococcus aureus ATCC 29213 measured after 18 to 24 hrs in presence of NaCl; type: functional
Staphylococcus aureus [8] = assay: Antibacterial activity against Staphylococcus aureus ATCC 29213 measured after 18 to 24 hrs in presence of KCl; type: functional
Staphylococcus aureus [9] = assay: Antibacterial activity against Staphylococcus aureus ATCC 29213 measured after 18 to 24 hrs in presence of FeCl3; type: functional
Staphylococcus aureus [10] = assay: Antibacterial activity against Staphylococcus aureus ATCC 29213 measured after 18 to 24 hrs in presence of NH4Cl; type: functional
How it was run: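 MIC broth microdilution (MHB, 0.2% BSA peptide diluent, A492, 95% inhibition) run in the presence of physiological salts at final concentrations of 6 μM NH4Cl or 8 μM ZnCl2. Three independent assays, each with three technical replicates.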

Candida albicans [11] = assay: Antifungal activity against Candida albicans cgmcc2.2086 measured after 48 hrs in presence of NaCl by broth microdilution method; type: functional
Candida albicans [12] = assay: Antifungal activity against Candida albicans cgmcc2.2086 measured after 48 hrs in presence of CaCl by broth microdilution method; type: functional
[13] = Therapeutic index, ratio of MHC10 for hemolytic activity in human RBC to MIC95 against Candida tropicalis cgmcc2.1975; type: toxicity; conditions: human red blood cells (erythrocytes), read-out: TI
How it was run: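 Therapeutic index = MHC divided by MIC. MHC is the lowest concentration giving >10% lysis of human RBC (1 h, 37 °C, 1-128 µM, A576). MIC is 95% growth inhibition by broth microdilution: bacteria in MHB 24 h at 37 °C; Candida in MOPS-buffered RPMI 1640 at (0.5–1) × 10^3 CFU mL−1, 48 h at 28 °C.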

[14] = Conformational stability in 50% trifluoro-ethyl alcohol assessed as alpha-helical structural propensity by measuring absorption spectra at minimum dichroic band at 35 uM by CD spectra analysis; type: physicochemical
How it was run: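 CD spectra from 190 to 250 nm of peptide at 35 μM in 10 mM PBS, 30 mM SDS micelles or 50% TFE, recorded in a 1.0-mm quartz cell. Ellipticity was converted to mean residue ellipticity. Three independent scans, each averaged over more than 3 runs.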

Escherichia coli [15] = assay: Bactericidal activity against Escherichia coli ATCC 25922 incubated for 24 hrs followed by replating on agar plate and measured after overnight incubation; type: functional; conditions: for MBC: ATCC 25922, 24 h, read-out: MBC>99.9
How it was run: (§2)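 After the 24 h, 37 °C MHB microdilution (0.5–1 × 10^5 CFU mL−1 inoculum, peptides diluted in 0.2% BSA), 50 μL from each well was plated on agar and incubated overnight. MBC was taken as the lowest concentration killing >99.9% of cells. Three or more independent experiments, each with triplicate technical replicates.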

Salmonella typhimurium [16] = assay: Bactericidal activity against Salmonella typhimurium ATCC 14028 incubated for 24 hrs followed by replating on agar plate and measured after overnight incubation; type: functional; conditions: for MBC>99.9: Salmonella enterica subsp. enterica serovar Typhimurium; for MBC: Salmonella enterica, ATCC 14028, 24 h, read-out: MBC>99.9
How it was run: (§3)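 Mid-log bacteria diluted in MHB to (0.5–1) × 10^5 CFU/mL and mixed 1:1 with peptide serially diluted in 0.2% BSA. After 24 h at 37 °C, 50 μL of each mixture was plated on agar and incubated overnight. MBC taken as the lowest concentration killing >99.9% of cells. At least three independent experiments, each with three technical replicates.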

Escherichia coli [17] = assay: Bactericidal activity against Escherichia coli K99 incubated for 24 hrs followed by replating on agar plate and measured after overnight incubation; type: functional; conditions: for MBC: K99, 24 h, read-out: MBC>99.9; how it was run: as §3
Escherichia coli [18] = assay: Bactericidal activity against Escherichia coli 078 incubated for 24 hrs followed by replating on agar plate and measured after overnight incubation; type: functional; conditions: for MBC: Escherichia coli, 078, 24 h, read-out: MBC>99.9; how it was run: as §2
Salmonella typhimurium [19] = assay: Bactericidal activity against Salmonella typhimurium C7731 incubated for 24 hrs followed by replating on agar plate and measured after overnight incubation; type: functional; conditions: for MBC>99.9: Salmonella enterica subsp. enterica serovar Typhimurium; for MBC: Salmonella enterica, C7731, 24 h, read-out: MBC>99.9; how it was run: as §3
[20] = Lodderomyces parapsilosis, cgmcc2.3989, 48 h

Molecule | MIC95 (Staphylococcus aureus [1]; ATCC 43300, 24 h) [µM] | MIC95 [2] [µM] | MIC95 (Escherichia coli [3]; Escherichia coli, 078, 24 h) [µM] | MIC95 (Candida parapsilosis; [20]) [µM] | MHC10 (Erythrocyte) [µM] | MIC95 (Escherichia coli [4]) [µM] | MIC95 (Escherichia coli [5]) [µM] | MIC95 (Escherichia coli [6]) [µM] | MIC95 (Staphylococcus aureus [7]) [µM] | MIC95 (Staphylococcus aureus [8]) [µM] | MIC95 (Staphylococcus aureus [9]) [µM] | MIC95 (Staphylococcus aureus [10]) [µM] | MIC95 (Candida albicans [11]; cgmcc2.2086, 48 h) [µM] | MIC95 (Candida albicans [12]; cgmcc2.2086, 48 h) [µM] | selectivity ratio [13] | MBC (Escherichia coli [15]) [µM] | MBC (Salmonella typhimurium [16]) [µM] | MBC (Escherichia coli [17]) [µM] | other results
H-AAKIILNPKFR-NH2 | > 128 | > 128 | > 128 | > 128 | > 128 | 128 | > 128 | > 128 | > 128 | > 128 | > 128 | > 128 | > 128 | > 128 | 2 |  |  |  | Stability [14]: Unstable
POLYMYXIN B |  |  |  |  |  | 2 | 16 | 2 | 64 | 32 | 32 | 32 |  |  |  |  |  |  | MIC95 (Staphylococcus aureus [1]): 64 µM; MIC95 (Escherichia coli [3]): 1 µM; MIC95 (Candida parapsilosis): 8 µM; MBC>99.9 (Escherichia coli [15]): 4 µM; MBC>99.9 (Salmonella typhimurium [16]): 2 µM; MBC>99.9 (Escherichia coli [17]): 1 µM; MBC>99.9 (Escherichia coli [18]): 1 µM; MBC>99.9 (Salmonella typhimurium [19]): 4 µM; MIC95 (Candida albicans [11]): 128 µM; MIC95 (Candida albicans [12]): > 128 µM
GENTAMICIN |  |  |  |  |  | 1 | 1 | 1 | 2 | 1 | 1 | 1 |  |  |  |  |  |  | MIC95 (Staphylococcus aureus [1]): 8 µM; MIC95 (Escherichia coli [3]): 0.5 µM; MIC95 (Candida parapsilosis): > 128 µM; MBC>99.9 (Escherichia coli [15]): 1 µM; MBC>99.9 (Salmonella typhimurium [16]): 4 µM; MBC>99.9 (Escherichia coli [17]): 0.5 µM; MBC>99.9 (Escherichia coli [18]): 0.5 µM; MBC>99.9 (Salmonella typhimurium [19]): 2 µM; MIC95 (Candida albicans [11]): > 128 µM; MIC95 (Candida albicans [12]): > 128 µM
H-AARIILRNRFR-NH2 | > 128 | 16 | 16 | > 128 | > 128 | 64 | > 128 | 32 | > 128 | > 128 | > 128 | > 128 | > 128 | > 128 | 2 | 64 | 64 | 32 | MBC (Escherichia coli [18]): 32 µM; MBC (Salmonella typhimurium [19]): 128 µM; Activity [14]: 208 to 222 nm
CC[C@H](C)[C@H](NC(=O)[C@H](CCCCN)NC(=O)[C@H](C)NC(=O)[C@H](C)N)C(=O)N[C@H](C(=O)N[C@@H](CC(C)C)C(=O)N[C@@H](CC(N)=O)C(=O)N1CCC[C@H]1C(=O)N[C@@H](CCCCN)C(=O)N[C@@H](Cc1ccccc1)C(=O)N[C@@H](CCCNC(=N)N)C(=O)N[C@@H](CS)C(=O)N[C@@H](CCCCN)C(=O)N[C@@H](C)C(=O)N[C@@H](C)C(=O)N[C@@H](Cc1ccccc1)C(=O)N[C@@H](CS)C(N)=O)[C@@H](C)CC (H-AAKIILNPKFRCKAAFC-NH2) | > 128 | 64 (≈ 121 µg/mL) | > 128 | > 128 | 32 | 32 | > 128 | 32 | > 128 | > 128 | > 128 | > 128 | > 128 | > 128 | 0.25 | 64 (≈ 121 µg/mL) | 128 (≈ 242 µg/mL) | 64 (≈ 121 µg/mL) | Stability [14]: Unstable
CC(C)(O/N=C(\C(=O)N[C@@H]1C(=O)N2C(C(=O)[O-])=C(C[n+]3ccccc3)CS[C@H]12)c1csc(N)n1)C(=O)O [CEFTAZIDIME] | 16 (≈ 8.75 µg/mL) | 1 (≈ 0.547 µg/mL) | 0.5 (≈ 0.273 µg/mL) | > 128 |  | 2 | 2 | 2 | 16 | 16 | 16 | 16 | > 128 | > 128 |  | 2 (≈ 1.09 µg/mL) | 1 (≈ 0.547 µg/mL) | 1 (≈ 0.547 µg/mL) | MBC (Escherichia coli [18]): 0.5 µM (≈ 0.273 µg/mL); MBC (Salmonella typhimurium [19]): 1 µM (≈ 0.547 µg/mL)
H-AARIILRDRFR-NH2 | > 128 | > 128 | > 128 | > 128 | > 128 | 128 | > 128 | > 128 | > 128 | > 128 | > 128 | > 128 | > 128 | > 128 | 2 |  |  |  | Activity [14]: 208 to 222 nm
